Legend:
[1] = tested on: bFGF-induced angiogenesis; assay: Matrigel plug assay; type: in vivo, nude mice; conditions: Matrigel plug with bFGF (Fig. 3C bottom)
CD95 = assay: Immunohistochemistry of Matrigel plug vasculature, CD95; type: in vivo, nude mice; conditions: Matrigel plugs with bFGF (Fig. 6A)
endothelial cells = assay: Cytotoxicity in a 4-hour assay; type: cell-based, Human; conditions: P14 at concentrations above 10 nM, data not shown
[2] = tested on: bFGF/VEGF-induced angiogenesis; assay: Directed In Vivo Angiogenesis Assay; parameters: species or system nude mice
In short: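 Angioreactors filled with basement membrane extract holding bFGF/VEGF mix plus test peptide, or peptide alone, implanted subcutaneously in both flanks of nude mice, four per animal. PEDF 20 nM and 34-mer 100 nM served as controls. Recovered cells were FITC-lectin labelled and fluorescence read as relative EC invasion. Three independent experiments, normalised to negative control, averaged.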

HMVEC cells = assay: Endothelial cell apoptosis, TUNEL assay; type: cell-based, Human; conditions: overnight, 0.2% FBS, no bFGF, PEDF 10 nM, 34-mer 100 nM (Fig. 2C)
In short: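 Confluent HMVECs (passages 6–9) on coverslips were treated overnight with test peptide in MCDB131 with 0.2% FBS, with or without bFGF 20 ng/ml. PEDF 10 nM and 34-mer 100 nM were controls. TUNEL staining with propidium iodide counterstain. In 3–5 10X fields, TUNEL-positive and total PI-positive cells were counted to give % apoptotic cells.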

Molecule: 34-mer: PEDF anti-angiogenic N-terminal surface epitope, amino acid residues 24–57; parental peptide (SPPEEGSPDPDSTGALVEEEDPFFKVPVNKLAAA; UniProt P36955 24-57, looked up, fragment)
- EC apoptosis by in situ TUNEL [1]: induced significant levels of EC apoptosis
- CD95 staining of microvessels (CD95): majority of the microvessels stained positive

Molecule: P14: PEDF-derived peptide, residues 43–57 of PEDF molecule, acetylated at the N-terminus and amidated at the C-terminus (Ac-EDPFFKVPVNKLAAA-NH2; UniProt P36955 43-57, looked up, fragment)
- cytotoxicity (endothelial cells): slightly cytotoxic
- angiogenic activity of the peptide alone ([2]; DIVAA, without bFGF/VEGF, P<0.05): pro-angiogenic

Molecule: P23: PEDF-derived peptide, residues 34–57, acetylated at the N-terminus and amidated at the C-terminus (Ac-DSTGALVEEEDPFFKVPVNKLAAA-NH2; UniProt P36955 34-57, looked up, fragment)
- cytotoxicity (endothelial cells): no cytotoxic activity

B1: PEDF: Pigment epithelial-derived factor, native protein, a potent angiogenesis inhibitor (protein, UniProt P36955 20-418, looked up)
Pigment epithelium-derived …: QNPASPPEEGSPDPDSTGALVEEEDPFFKVPVNKLAAAVSNFGYDLYRVRSSTSPTTNVLLSPLSVATALSALSLGAEQRTESIIHRALYYDLISSPDIHGTYKELLDTVTAPQKNLKSASRIVFEKKLRIKSSFVAPLEKSYGTRPRVLTGNPRLDLQEINNWVQAQMKGKLARSTKEIPDEISILLLGVAHFKGQWVTKFDSRKTSLEDFYLDEERTVRVPMMSDPKAVLRYGLDSDLSCKIAQLPLTGSMSIIFFLPLKVTQNLTLIEESLTSEFIHDIDRELKTVQAVLTVPKLKLSYEGEVTKSLQEMKLQSLFDSPDFSKITGKPIKLTQVEHRAGFEWNEDGAGTTPSPGLQPAHLTFPLDYHLNQPFIFVLRDTDTGALLFIGKILDPRGP
- effect on stress-induced apoptosis in low serum (HMVEC cells): no effect
- level of vascularization reached ([2]; DIVAA with bFGF/VEGF mix, P=0.006 (PEDF) and 0.01 (P18)): to the level of BME
